Laboratory results reported in ChEMBL document CHEMBL1127357, “Synthesis and biochemical evaluation of a series of aminoflavones as potential inhibitors of protein-tyrosine kinases p56lck, EGFr, and p60v-src” (J Med Chem, 1994).

Columns and labels:
[1] = biological target: Tyrosine-protein kinase Lck (Bos taurus); assay: In vitro inhibition of protein-tyrosine activity of p56lck enzyme in presence of 50 uM ATP
[2] = biological target: Epidermal growth factor receptor (Homo sapiens, UniProt P00533); assay: Inhibition of in vitro activity of EGFr enzyme from A431 cells in presence of 5 uM ATP; type: cell-based, A-431
Sequence of Epidermal growth factor receptor (P00533 whole entry): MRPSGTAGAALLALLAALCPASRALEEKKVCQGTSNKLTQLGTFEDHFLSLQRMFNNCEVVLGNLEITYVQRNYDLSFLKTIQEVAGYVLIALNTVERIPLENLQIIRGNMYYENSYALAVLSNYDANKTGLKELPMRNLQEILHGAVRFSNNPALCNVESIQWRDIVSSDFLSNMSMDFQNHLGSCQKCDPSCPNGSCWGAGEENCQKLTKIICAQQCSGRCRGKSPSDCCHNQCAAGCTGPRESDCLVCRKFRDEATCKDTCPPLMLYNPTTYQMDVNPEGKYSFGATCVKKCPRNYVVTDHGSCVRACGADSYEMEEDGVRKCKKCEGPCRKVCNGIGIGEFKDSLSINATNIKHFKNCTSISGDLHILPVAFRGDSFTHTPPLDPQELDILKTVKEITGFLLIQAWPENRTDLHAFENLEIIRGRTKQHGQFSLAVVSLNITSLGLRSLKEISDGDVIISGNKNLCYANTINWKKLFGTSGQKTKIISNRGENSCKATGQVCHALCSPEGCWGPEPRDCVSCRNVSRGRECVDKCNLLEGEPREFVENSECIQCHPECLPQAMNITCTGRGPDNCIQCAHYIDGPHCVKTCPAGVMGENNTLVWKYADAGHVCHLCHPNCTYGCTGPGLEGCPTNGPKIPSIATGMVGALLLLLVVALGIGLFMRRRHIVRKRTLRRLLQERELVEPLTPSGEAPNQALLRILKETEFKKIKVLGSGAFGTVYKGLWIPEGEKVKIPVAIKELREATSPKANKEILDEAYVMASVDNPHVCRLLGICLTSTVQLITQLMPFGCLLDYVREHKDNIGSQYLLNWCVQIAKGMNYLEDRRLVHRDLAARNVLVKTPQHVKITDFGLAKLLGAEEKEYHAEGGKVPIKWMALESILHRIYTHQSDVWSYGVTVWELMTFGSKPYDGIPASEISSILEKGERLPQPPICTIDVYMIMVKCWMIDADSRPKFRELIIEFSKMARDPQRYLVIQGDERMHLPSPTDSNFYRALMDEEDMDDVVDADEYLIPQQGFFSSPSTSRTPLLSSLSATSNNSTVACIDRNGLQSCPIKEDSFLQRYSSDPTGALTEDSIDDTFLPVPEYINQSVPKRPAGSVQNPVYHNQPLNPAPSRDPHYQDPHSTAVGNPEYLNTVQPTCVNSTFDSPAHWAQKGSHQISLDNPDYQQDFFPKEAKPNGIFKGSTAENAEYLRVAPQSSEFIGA
Method in brief: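 EGFr from human A431 shed membrane vesicles, solubilised in 4% Triton X-100/10% glycerol; 10 μg vesicle protein. Buffer 20 mM HEPES pH 7.4, 15 mM MgCl2, 4 mM MnCl2, 0.02% BSA, 5 μM [32P]ATP, 25 μg Glu:Ala:Tyr (6:3:1) copolymer, 250 ng EGF. 10 min at room temperature; TCA/pyrophosphate quench, filter wash, scintillation counting; autophosphorylation controls included.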

| SMILES | IC50 [1] [µM] | IC50 [2] [µM] |
| --- | --- | --- |
| Nc1ccc(-c2cc(=O)c3cc(O)cc(N)c3o2)cc1 | 117 | > 100 |
| Nc1ccc(-c2cc(=O)c3cc(N)cc(N)c3o2)cc1 | 106 | > 100 |
| Nc1ccc(-c2cc(=O)c3cc(N)ccc3o2)cc1 | 103 | 8.7 |
| O=c1cc(-c2ccc([N+](=O)[O-])cc2)oc2cc(O)c([N+](=O)[O-])cc12 | > 2000 | – |
| COc1cc(N)c2oc(-c3cccc(N)c3)cc(=O)c2c1 | – | > 100 |
| Nc1ccc(-c2cc(=O)c3ccc(O)c(N)c3o2)cc1 | 328 | > 100 |
| Nc1ccc(-c2cc(=O)c3c(O)ccc(N)c3o2)cc1 | 326 | > 100 |
| Nc1ccc(-c2cc(=O)c3c(N)c(O)c(N)cc3o2)cc1 | 18 | > 100 |
| COc1cc([N+](=O)[O-])c2oc(-c3ccc([N+](=O)[O-])cc3)cc(=O)c2c1 | > 2000 | – |
| Nc1cccc(-c2cc(=O)c3cc(N)c(O)cc3o2)c1 | 502 | > 100 |
| Nc1cccc(-c2cc(=O)c3cc(N)ccc3o2)c1 | 200 | > 100 |
| O=c1cc(-c2ccc([N+](=O)[O-])cc2)oc2c([N+](=O)[O-])cc(O)cc12 | > 2000 | – |
| COc1ccc(N)c2oc(-c3ccc(N)cc3)cc(=O)c12 | – | > 100 |
| Nc1ccc(-c2cc(=O)c3cc(N)c(O)c(N)c3o2)cc1 | 754 | > 100 |
| COc1ccc([N+](=O)[O-])c2oc(-c3ccc([N+](=O)[O-])cc3)cc(=O)c12 | > 2000 | – |
| Nc1ccc(-c2cc(=O)c3c(O)c(N)ccc3o2)cc1 | 223 | > 100 |
| O=c1cc(-c2ccc([N+](=O)[O-])cc2)oc2ccc([N+](=O)[O-])c(O)c12 | > 2000 | – |
| COc1cc(N)c2oc(-c3ccc(N)cc3)cc(=O)c2c1 | 382 | > 100 |
| Nc1ccc(-c2cc(=O)c3cccc(N)c3o2)cc1 | 123 | > 100 |
| O=c1cc(-c2ccc([N+](=O)[O-])cc2)oc2c([N+](=O)[O-])c(O)ccc12 | 1880 | – |
| O=c1cc(-c2ccc([N+](=O)[O-])cc2)oc2c([N+](=O)[O-])ccc(O)c12 | > 2000 | – |
| Nc1cccc(-c2cc(=O)c3c(N)c(O)c(N)cc3o2)c1 | 46 | 7.8 |
| O=c1cc(-c2ccc([N+](=O)[O-])cc2)oc2c([N+](=O)[O-])cccc12 | > 2000 | – |
| Nc1ccc(-c2cc(=O)c3cc(N)c(O)cc3o2)cc1 | 141 | 14.1 |
| O=c1cc(-c2ccc([N+](=O)[O-])cc2)oc2ccc([N+](=O)[O-])cc12 | > 2000 | – |
